Activity calls are given as the source filed them. No cut-off for these calls is given here.
How the values were obtained:
[1] = (§1) Inhibition of TNF-induced NF-kappaB-mediated IL6 promoter expression in mouse L929sA cells by luciferase reporter gene assay; format: cell-based
Outline: (§2)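 Stably transfected mouse L929sA cells carrying p(IL-6κB)350hu.IL6P-luc+ (NFκB-responsive elements in front of a minimal IL-6 promoter), pretreated 1 h with compound over a concentration range, then given 2000 IU/ml TNF for 6 h. Luciferase in lysates was normalized to co-expressed β-galactosidase (chemiluminescent) and protein.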

[2] = target: T1, Inhibitor of nuclear factor kappa-B kinase subunit beta (Mus musculus) (UniProt O88351); assay: Induction of IKK-beta-hyperphosphorylation in TNF-stimulated mouse L929sA cells at 2.8 ug/ml by Western blot
T1 sequence (whole entry): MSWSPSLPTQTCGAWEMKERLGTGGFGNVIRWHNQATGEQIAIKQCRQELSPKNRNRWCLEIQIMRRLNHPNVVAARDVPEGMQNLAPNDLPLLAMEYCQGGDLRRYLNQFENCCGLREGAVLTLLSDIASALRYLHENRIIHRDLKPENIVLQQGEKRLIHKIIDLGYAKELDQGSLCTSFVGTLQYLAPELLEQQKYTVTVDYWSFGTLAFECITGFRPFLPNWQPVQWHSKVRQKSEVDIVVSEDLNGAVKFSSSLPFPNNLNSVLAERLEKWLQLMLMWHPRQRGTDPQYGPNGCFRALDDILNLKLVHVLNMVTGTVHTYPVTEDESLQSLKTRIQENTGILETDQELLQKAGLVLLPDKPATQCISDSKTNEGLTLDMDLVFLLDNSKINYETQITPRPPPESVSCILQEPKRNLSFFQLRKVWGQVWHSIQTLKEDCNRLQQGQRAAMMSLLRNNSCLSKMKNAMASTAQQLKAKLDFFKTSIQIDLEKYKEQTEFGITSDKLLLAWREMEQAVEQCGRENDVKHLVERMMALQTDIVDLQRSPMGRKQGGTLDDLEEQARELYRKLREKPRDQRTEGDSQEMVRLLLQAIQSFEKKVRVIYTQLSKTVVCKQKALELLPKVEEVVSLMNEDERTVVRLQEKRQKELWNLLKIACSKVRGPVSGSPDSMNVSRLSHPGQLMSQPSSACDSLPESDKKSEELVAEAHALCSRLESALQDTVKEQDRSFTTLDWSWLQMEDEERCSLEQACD

[3] = target: T1, Inhibitor of nuclear factor kappa-B kinase subunit beta (Mus musculus); assay: Induction of IKK-beta-mediated IkappaBalpha degradation in TNF-stimulated mouse L929sA cells at 2.8 ug/ml by Western blot
Mus musculus [4] = assay: Antiinflammatory activity against ip dosed zymosan-induced C57BL/6J mouse inflamed paw model assessed as effect on paw swelling administered 30 mins before zymosan challenge; format: functional, organism-based
Outline: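 Male/female not stated; 8-week-old C57BL/6J mice, 10 per group. 60 µl ip of 0.5 mg/mouse in Me2SO (vehicle group: Me2SO alone; DEX 150 µg/mouse as comparator), then 30 min later zymosan (15 mg/ml in PBS) sc into right footpad, left footpad uninjected. Thickness of both footpads measured by caliper at 6, 12, 24 and 48 h; read-out is injected minus non-injected difference.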

Mus musculus [5] = assay: Reduction of IL6 protein level in ip dosed zymosan-induced C57BL/6J mouse inflamed paw model measured 6 hrs after zymosan challenge; format: functional, organism-based
Outline: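 Mice (six per group) pretreated ip with 0.5 mg/mouse in Me2SO, DEX 150 µg/mouse or Me2SO 60 µl/mouse, 30 min before footpad zymosan. Blood drawn by retro-orbital sinus puncture under isoflurane 6 h after zymosan; IL-6 quantified by 7TD1 cell growth-stimulation bioassay. Groups compared with control by ANOVA, p<0.05 significant.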

L929sA [6] = assay: as §1; format: cell-based; outline: as §2
L929sA [7] = assay: Reversal of inhibition of TNF-induced NFkappaB/DNA binding in mouse L929sA cells at 2.8 ug/ml in presence of 250 uM dithiothreitol by electrophoretic mobility shift assay; format: cell-based
Outline: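 L929sA cells co-treated 1 h with 2.8 µg/ml and 250 µM DTT, then 2000 IU/ml TNF for 30 min. Equal protein from total extracts incubated 25 min with a 32P-labeled NFκB-specific oligonucleotide (labeled with [α-32P]dCTP by Klenow) for EMSA.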

[8] = target: T1, Inhibitor of nuclear factor kappa-B kinase subunit beta (Mus musculus); assay: Reversal of induction of IKK-beta-hyperphosphorylation in TNF-stimulated mouse L929sA cells at 2.8 ug/ml in presence of 5 mM dithiothreitol

| Structure (SMILES) | IC50 [1] [µM] | Activity [2] | Activity [3] | Activity (Mus musculus [4]) | Activity (Mus musculus [5]) | Efficacy (L929sA [6]) [%] | Activity (L929sA [7]) | Activity [8] |
| --- | --- | --- | --- | --- | --- | --- | --- | --- |
| CC1=C(CO)C(=O)OC([C@@H](C)C2CCC3C4C(CC[C@@]32C)[C@@]2(C)C(=O)C=CC[C@]2(O)[C@H]2O[C@@H]42)C1 (some centres not stated) | 90 | inactive | inactive | – | – | – | – | – |
| C[C@@H]1C[C@H]2[C@@H]3CCC4=CC(=O)C=C[C@]4(C)[C@@]3(F)[C@@H](O)C[C@]2(C)[C@@]1(O)C(=O)CO | – | – | – | Active | Active | – | – | – |
| C=C1C(=O)O[C@@H]2C[C@@H](C)[C@@H]3C=CC(=O)[C@@]3(C)[C@@H](O)[C@H]12 [HELENALIN] | 2.5 | – | – | – | – | – | – | – |
| CC1=C(CO)C(=O)O[C@@H]([C@@H](C)[C@H]2CC[C@H]3[C@@H]4C[C@H]5O[C@]56[C@@H](O)C=CC(=O)[C@]6(C)[C@H]4CC[C@]23C)C1 [WITHAFERIN A] | 0.25 | Active | Active | Active | Active | 95 | Active | Active |
| CC1=C(C)C(=O)O[C@@H]([C@](C)(O)[C@H]2CC[C@H]3[C@@H]4[C@@H]5O[C@@H]5[C@@]5(O)CC=CC(=O)[C@]5(C)[C@H]4CC[C@]23C)C1 [WITHANOLIDE A] | 50 | inactive | inactive | – | – | – | – | – |
